Compounds with a hit are over-represented: about 1.3% of the library has one in this group of screens.
NR2E3 ag-1 – human photoreceptor-specific nuclear receptor agonism | Q9Y5X4 | CHO-S Gal4-NCOR/VP16-NR2E3 two-hybrid, luciferase | inhibition of corepressor binding, % at 3.98 µM | actives 0.35% (n = 360,000) | AID 602229;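 active means inhibition above the mean of all tested compounds plus 3 SD, cut at about 70% in these data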;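 further: 0% = DMSO with NR2E3 transfected cells and 100% = cells lacking NR2E3 construct; higher means lower luciferase signal from less NR2E3 corepressor binding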
Target sequence (Q9Y5X4 whole entry, looked up, the tested form may be a part): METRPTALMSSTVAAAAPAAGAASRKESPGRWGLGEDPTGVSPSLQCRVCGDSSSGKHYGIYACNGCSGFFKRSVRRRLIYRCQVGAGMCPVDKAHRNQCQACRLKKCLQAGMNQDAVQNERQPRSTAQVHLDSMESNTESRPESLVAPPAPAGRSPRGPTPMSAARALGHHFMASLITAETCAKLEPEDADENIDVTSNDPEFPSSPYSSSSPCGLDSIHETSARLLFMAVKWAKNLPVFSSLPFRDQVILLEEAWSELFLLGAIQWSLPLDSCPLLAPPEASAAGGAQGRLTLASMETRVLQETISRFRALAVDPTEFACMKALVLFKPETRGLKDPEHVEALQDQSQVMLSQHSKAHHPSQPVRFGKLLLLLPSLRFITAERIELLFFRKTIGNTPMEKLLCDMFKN
PP1 inh – PP1-alpha (human) inhibition in PP5 counter-screen; purified PP1alpha, OMFP fluorescence; actives 0.9% (n = 320,000); P62136; inhibition, % at 6.7 µM;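 active means inhibition above the mean inhibition of all tested compounds plus 3 SD, computed separately for each screening campaign, cut at about 15% in these data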
PP5 primary – inhibitors of human protein phosphatase 5 (PP5) | P53041 | purified PP5c, OMFP substrate fluorescence | inhibition, % at 6.7 µM | actives 0.18% (n = 320,000) | AID 1987;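 active means inhibition above the campaign's mean inhibition across all tested compounds plus 3 SD, cut at about 9.5% in these data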;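 further: 0% = DMSO only and 100% = 100 µM cantharidin control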
NR2E3 ag-2 – NR2E3 (human) agonism. Q9Y5X4. GST-NR2E3/biotin-RetCOR TR-FRET, 1536-well. inhibition of corepressor binding, % at 4.78 µM. actives 0.12% (n = 320,000). AID 2300;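 active means percent inhibition above the cutoff of mean plus 3 SD of all tested compounds, set per screening campaign, cut at about 20% in these data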;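 further: 0% = DMSO wells and 100% = biotin wells as full block of FRET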
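Format: 1536-well format; test system: GST-NR2E3 and biotin-RetCOR proteins; read-out basis: percent inhibition of TR-FRET ratio; timing: 5 h incubation at 4 °C; detection: time-resolved FRET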
PP1 confirm – human PP1 phosphatase inhibition, confirmation; shares compounds with PP1 inh; purified PP1alpha, OMFP substrate fluorescence; inhibition, % at 6.7 µM; actives 52% (n = 1,900);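 active means mean PP1 inhibition above a set limit taken from the earlier primary screen, cut at about 15% in these data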
PP5 inh counter – inhibits human PP5 phosphatase in PP1 counter-screen; shares compounds with PP1 inh; purified PP5c, OMFP fluorescence; inhibition, % at 6.7 µM; actives 4% (n = 1,900); AID 2360;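 active means mean PP5 inhibition over triplicate wells above about 9.5% taken from the earlier PP1 screen, limit read from the data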
Numbers without * were called inactive; ! = not active in a repeat.

COc1ccc2[nH]c(=O)c(CN(CCO)S(=O)(=O)c3c(C)ccc4nsnc34)cc2c1 was read as NR2E3 ag-1 -9, PP1 inh 55*, PP5 primary 2, NR2E3 ag-2 1, PP1 confirm 0 and PP5 inh counter 0.
Screening O=C(Nc1cnn(Cc2ccccc2)c1)NC12CC3CC(CC(C3)C1)C2 returned NR2E3 ag-1 -24, PP1 inh 0, PP5 primary 3 and NR2E3 ag-2 0.
O=c1[nH]c(CN2CCc3ccccc32)nc2scc(-c3cccs3)c12 was read as NR2E3 ag-1 -21, PP1 inh 19*, PP5 primary -1, NR2E3 ag-2 -7, PP1 confirm 13 and PP5 inh counter -1.
CCOc1ccc(CNC(=O)CCn2c(=O)oc3ccccc32)cc1 was read as NR2E3 ag-1 9, PP1 inh 23*, PP5 primary 3, NR2E3 ag-2 1, PP1 confirm -4 and PP5 inh counter -4.
COc1ccccc1-n1c(SCC(=O)Nc2ccc(C)cc2)nc(O)cc1=O was read as NR2E3 ag-1 -24, PP1 inh 12, PP5 primary -1 and NR2E3 ag-2 0.
Screening COc1ccc(CCNC(=O)CCC(=O)NC2CCCC(C)C2C)cc1OC (centres undefined) returned NR2E3 ag-1 -17, PP1 inh 1, PP5 primary -2 and NR2E3 ag-2 -1.
`CCCCOC(=O)c1ccc(NC(=O)c2ccccc2OC)cc1` gave NR2E3 ag-1 -27, PP1 inh 64*, PP5 primary 7, NR2E3 ag-2 0, PP1 confirm 1 and PP5 inh counter 2.
Screening Cc1cc2oc3ccc(NCCCn4ccnc4)cc3c(=O)c2cc1C returned NR2E3 ag-1 -86, PP1 inh 25*, PP5 primary 2, NR2E3 ag-2 0, PP1 confirm 5 and PP5 inh counter -2.
`Nn1c(SCC(=O)NC2CCS(=O)(=O)C2)nc2scc(-c3ccccc3)c2c1=O` (centres undefined) gave NR2E3 ag-1 -15, PP1 inh 5, PP5 primary 1 and NR2E3 ag-2 -1.
Screening COc1cccc2cc(/C(C)=N/Nc3nc(-c4cc(C)ccc4C)cs3)c(=O)oc12 returned NR2E3 ag-1 -19, PP1 inh 20*, PP5 primary 1, NR2E3 ag-2 2, PP1 confirm 19* and PP5 inh counter 1.
`Cc1ccc2nc(N3C(=O)C(O)=C(C(=O)c4ccc(C)o4)C3c3cccc(O)c3)sc2c1` (centres undefined) gave NR2E3 ag-1 -106, PP1 inh 25*, PP5 primary 2, NR2E3 ag-2 4, PP1 confirm 27* and PP5 inh counter 9.7*.
For CC1CCC(NC(=O)c2cccc(S(=O)(=O)N3CCN(c4ccccc4)CC3)c2)CC1 (centres undefined) the results were NR2E3 ag-1 4, PP1 inh -5, PP5 primary 0 and NR2E3 ag-2 3.
For CC1(C(=O)O)CCCN(C(=O)c2cccnc2Oc2ccccc2)C1 (centres undefined) the results were NR2E3 ag-1 -4.
Screening CCN(C(=O)c1cc2c(=O)[nH]c3ccc(C)cc3c2s1)c1ccc(F)cc1 returned NR2E3 ag-1 2, PP1 inh 18*, PP5 primary 0, NR2E3 ag-2 2, PP1 confirm 17* and PP5 inh counter -2.
`COC(=O)CCC(=O)OC1(C)C(=O)C=C2C=C(C3CC3)N(c3ccc(CO)cc3)C=C2C1=O` (centres undefined) gave PP1 inh 19*, PP5 primary 7, NR2E3 ag-2 1, PP1 confirm 20* and PP5 inh counter 9.9*.
CC(=O)C1=C(O)C(=O)N(CCc2c[nH]c3ccccc23)C1c1ccc(C)cc1 (centres undefined) was read as NR2E3 ag-1 -6, PP1 inh 26*, PP5 primary 4, NR2E3 ag-2 6, PP1 confirm 23* and PP5 inh counter -4.
`COc1ccc(N(C(=O)c2snc(C(N)=O)c2N)C(C(=O)NC2CCCC2)c2cccs2)cc1OC` (centres undefined) gave NR2E3 ag-1 -8, PP1 inh 18*, PP5 primary 2, NR2E3 ag-2 1, PP1 confirm 29* and PP5 inh counter 1.
